Data reported in article PMC5931369 (Nature chemical biology, 2018).
“And” between values parts separate entries of the source, which are not always exact repeats. Equal entries are not always repeated. “Also recorded” adds a separate entry of the source. Blank lines part the entries; values can stand above or below the compound they belong to.

What was measured:
ptc>dRet^M955T flies = assay: rescue-from-lethality assay in ptc>dRet^M955T flies; format: in vivo, Drosophila; conditions: drug food, 25°C; for rescue of ptc>dRet^M955T flies to adulthood (% viability): optimal dose
Outline: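 ptc-gal4,UAS-GFP;UAS-dRetM955T/SM5tub-gal80-TM6B flies were crossed with w−. Embryos were raised for 13 days at 25°C on semi-defined medium carrying compound added from DMSO, 0.1% final. Flies were randomised. % viability = empty pupal cases ÷ total pupal cases. The assay was repeated twice.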

[1] = system: ptc>dRet^M955T flies with or without kinase heterozygous mutations; format: in vivo, Drosophila; conditions: 23°C
765>dRet^M955T flies = assay: wing venation assay; format: in vivo, Drosophila
Outline: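 UAS-dRetM955T;765-gal4/SM5tub-gal80-TM6B flies were crossed with w– or Lk6−/+ to give 765>dRetM955T or 765>dRetM955T,Lk6−/+ progeny. Progeny were reared for 13 days at 25°C on medium with or without compound (0.1% final DMSO). Adult wings were scored blind for abnormal venation. The assay was repeated twice.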

[2] = system: dRet^M955T-expressing wing cells; assay: in vivo cell migration assay in developing wing discs; set-up: species or system Drosophila; conditions: for EMT and migration/invasion of dRet^M955T-expressing wing cells: ptc>dRet^M955T wing discs; for effect of reduced Lk6 on suppression of ptc>dRet^M955T cell migration: ptc>dRet^M955T,Lk6^−/+ wing discs, 1 400 µM, 4 200 µM, 9 100 µM, 10 100 µM
Outline: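 Third-instar larvae were dissected to collect developing wing discs. Discs were fixed in 4% paraformaldehyde in PBS and whole-mounted. GFP-labelled dRetM955T-expressing cells were examined by confocal microscopy. Phospho-Src was immunostained with rabbit anti-Src(pY418).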

non-oncogenic w^− flies = assay: whole body toxicity in control, non-transformed flies; format: in vivo, Drosophila; conditions: fed to control
MKNK1 = MKNK1 (Homo sapiens, UniProt Q9BUB5); assay: Kd measurement; format: binding
Outline: (§1)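 Competition binding assay: kinases expressed on phage and captured on beads through immobilised active-site-directed ligands. Test compound is premixed with kinase and scored for its ability to compete for the immobilised ligand. An 11-point series, 30,000 to 0.5 nM in 3-fold dilutions, is used for each compound–kinase pair. Kd is fitted by the Hill equation with slope fixed at -1 and averaged over two replicates.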

BRAF = BRAF (Homo sapiens, UniProt P15056); assay: Kd measurement; format: binding; conditions: cell-free in vitro
Outline: as §1

TT human MTC cells [3] = assay: soft agar colony formation assay; format: cell-based; conditions: three weeks, compared with sorafenib and 4
Outline: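 TT cells were cultured in 0.3% agar with or without test compound for three weeks. Colony formation efficiency = number of growing colonies ÷ cells seeded. The assay was repeated twice.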

RET = RET (Homo sapiens, UniProt P07949); assay: Kd measurement; format: binding
Outline: as §1

toleration assay = format: in vivo, mouse
Outline: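 Five female athymic nude mice (6 weeks) received escalating oral doses from 0.1 mg/kg/day up to 160 mg/kg/day.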

MZ-CRC-1 human MTC cells = assay: signaling pathway activity analysis; format: cell-based; conditions: MZ-CRC-1 cells, 1 µM, 1 hour
Outline: (§2)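 MZ-CRC-1 or TT medullary thyroid carcinoma cells were exposed for 1 hour to vehicle (0.1% DMSO) or 1 µM test compound. Cells were harvested and immunoblotted for pMEK, total MEK, pERK1/2, total ERK1/2 and pS6.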

[4] = pharmacokinetics assay in mice; format: in vivo, mouse
Outline: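 Male ICR mice (6 weeks) received a single oral dose of 20 mg/kg. Plasma drug concentrations were measured at 0.25, 0.5, 1, 2, 4, 8, 10 and 24 h after dosing.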

TT human MTC cells [5] = assay: signaling pathway activity analysis; format: cell-based; conditions: 1 µM, 1 hour
Outline: as §2

TT cells = assay: TT cell xenograft assay in nude mice; format: in vivo, mouse
Outline: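 Forty female nude mice (6 weeks) received subcutaneous TT cells. At ~120 mm3 tumour volume they were randomised into four arms. Each arm was dosed orally five days per week with vehicle or 10 mg/kg/day compound. Vehicle: Cremophor EL/ethanol (1:1) diluted 4-fold with water.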

[6] = system: BRAF in HCT-116 and LOVO cells; assay: RAF transactivation assay in human cancer cell lines; format: cell-based; conditions: two cancer cell lines (HCT-116, LOVO), 1 hour
Outline: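 HCT-116 cells are kept in DMEM and LOVO cells in DMEM/F12, each with 10% FBS, 2 mM glutamine and antibiotics. Cells are seeded, then treated with test compound for 1 hour after 24 hours. Lysates are BCA-normalised, run on 4–15% gradient SDS-PAGE and immunoblotted for pMEK, pERK1/2 and total MEK.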

[7] = higher doses that rescued ptc>dRet^M955T viability
[8] = low dose, 10 µM final food concentration, 765>dRet^M955T larvae

MKNK1, sequence (Q9BUB5 whole entry): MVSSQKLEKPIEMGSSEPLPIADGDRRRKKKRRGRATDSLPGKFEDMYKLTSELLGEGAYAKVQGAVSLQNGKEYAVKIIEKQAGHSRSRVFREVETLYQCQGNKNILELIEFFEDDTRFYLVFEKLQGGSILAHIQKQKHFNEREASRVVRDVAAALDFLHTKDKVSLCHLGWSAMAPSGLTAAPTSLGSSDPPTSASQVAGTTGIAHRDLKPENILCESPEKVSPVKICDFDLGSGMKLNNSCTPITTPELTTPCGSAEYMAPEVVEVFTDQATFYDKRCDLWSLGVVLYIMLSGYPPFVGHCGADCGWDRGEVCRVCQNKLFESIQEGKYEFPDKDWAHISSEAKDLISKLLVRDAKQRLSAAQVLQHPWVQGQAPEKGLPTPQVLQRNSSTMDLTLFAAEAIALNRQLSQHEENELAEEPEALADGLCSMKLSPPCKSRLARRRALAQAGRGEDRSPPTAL
BRAF, sequence (P15056 whole entry): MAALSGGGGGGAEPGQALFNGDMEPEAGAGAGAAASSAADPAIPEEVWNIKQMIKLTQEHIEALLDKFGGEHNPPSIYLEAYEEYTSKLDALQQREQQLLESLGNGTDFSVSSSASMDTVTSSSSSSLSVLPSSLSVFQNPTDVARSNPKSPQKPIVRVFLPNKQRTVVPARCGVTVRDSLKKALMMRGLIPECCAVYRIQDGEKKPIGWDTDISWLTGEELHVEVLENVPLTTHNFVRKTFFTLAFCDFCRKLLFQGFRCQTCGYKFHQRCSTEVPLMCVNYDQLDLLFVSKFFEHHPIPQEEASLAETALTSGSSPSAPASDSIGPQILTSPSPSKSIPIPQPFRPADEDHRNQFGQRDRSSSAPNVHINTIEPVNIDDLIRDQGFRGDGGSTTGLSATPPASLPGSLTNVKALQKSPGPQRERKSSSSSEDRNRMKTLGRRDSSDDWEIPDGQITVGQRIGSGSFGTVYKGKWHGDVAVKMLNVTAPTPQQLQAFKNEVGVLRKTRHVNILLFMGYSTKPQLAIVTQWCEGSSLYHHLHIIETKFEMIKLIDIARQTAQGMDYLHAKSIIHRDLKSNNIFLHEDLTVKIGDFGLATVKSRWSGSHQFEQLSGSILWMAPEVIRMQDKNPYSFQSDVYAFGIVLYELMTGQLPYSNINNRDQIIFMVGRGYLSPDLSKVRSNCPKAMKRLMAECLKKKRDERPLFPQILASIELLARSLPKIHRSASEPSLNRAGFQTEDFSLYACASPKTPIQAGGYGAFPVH
RET, sequence (P07949 29-1114): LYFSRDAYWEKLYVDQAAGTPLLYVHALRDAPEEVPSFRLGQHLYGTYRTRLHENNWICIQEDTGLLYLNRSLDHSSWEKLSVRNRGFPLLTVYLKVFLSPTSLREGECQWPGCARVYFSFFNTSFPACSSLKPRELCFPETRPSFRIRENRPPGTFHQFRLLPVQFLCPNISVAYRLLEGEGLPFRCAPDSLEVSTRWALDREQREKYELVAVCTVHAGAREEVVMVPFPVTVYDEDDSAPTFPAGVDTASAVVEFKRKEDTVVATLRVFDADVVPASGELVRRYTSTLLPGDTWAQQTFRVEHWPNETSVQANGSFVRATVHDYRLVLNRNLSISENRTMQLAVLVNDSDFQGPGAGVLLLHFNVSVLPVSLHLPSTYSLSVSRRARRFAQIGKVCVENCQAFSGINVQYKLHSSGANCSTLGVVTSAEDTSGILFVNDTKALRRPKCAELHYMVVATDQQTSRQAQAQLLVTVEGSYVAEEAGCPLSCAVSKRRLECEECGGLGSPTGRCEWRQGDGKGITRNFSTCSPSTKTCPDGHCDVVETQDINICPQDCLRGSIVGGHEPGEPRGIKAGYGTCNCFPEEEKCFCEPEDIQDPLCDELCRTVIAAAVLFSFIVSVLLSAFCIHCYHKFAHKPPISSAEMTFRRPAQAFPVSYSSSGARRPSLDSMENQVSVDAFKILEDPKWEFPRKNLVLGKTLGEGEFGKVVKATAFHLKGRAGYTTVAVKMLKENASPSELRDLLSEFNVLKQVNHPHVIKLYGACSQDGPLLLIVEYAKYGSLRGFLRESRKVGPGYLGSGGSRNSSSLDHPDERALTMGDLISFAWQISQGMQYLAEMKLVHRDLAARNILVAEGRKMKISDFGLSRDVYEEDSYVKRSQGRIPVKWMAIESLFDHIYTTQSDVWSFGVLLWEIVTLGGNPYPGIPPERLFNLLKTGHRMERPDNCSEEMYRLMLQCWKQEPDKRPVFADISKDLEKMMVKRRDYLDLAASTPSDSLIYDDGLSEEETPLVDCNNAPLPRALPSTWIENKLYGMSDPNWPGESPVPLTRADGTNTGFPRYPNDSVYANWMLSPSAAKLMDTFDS

Compound: CNC(=O)c1cc(Oc2ccc(NC(=O)Nc3cccc(C(F)(F)F)c3)cc2)ccn1 [LS1-11-2, N-methyl-4-(4-(3-(3-(trifluoromethyl)phenyl)ureido)phenoxy)picolinamide]
rescue of ptc>dRet^M955T viability, in words (ptc>dRet^M955T flies): reduced survival

Compound: CNC(=O)c1cc(Oc2ccc(NC(=O)Nc3cc(C(F)(F)F)ccc3F)cc2)ccn1 [compound 4, 4-(4-(3-(2-fluoro-5-(trifluoromethyl)phenyl)ureido)phenoxy)-N-methylpicolinamide]
viability of ptc>dRet^M955T flies ([1]; kinase-proficient control flies): ~ 50% and 50%
survival to adulthood of ptc>dRet^M955T,Lk6^−/+ flies ([1]; one functional allele of Lk6 removed): 0%
viability of ptc>dRet^M955T,phl^−/+ flies ([1]; phl (RAF ortholog) heterozygous): 96%
ectopic wing venation (765>dRet^M955T flies; [7]): did not promote ectopic wing venation
ectopic wing venation (765>dRet^M955T flies; [8]): stimulated significant excess wing vein material
rescue of ptc>dRet^M955T viability, in words (ptc>dRet^M955T flies; listed as LS1-15): more effective than sorafenib
EMT and migration/invasion of dRet^M955T-expressing wing cells [2]: as effective as sorafenib in suppressing EMT and invasion
effect of reduced Lk6 on suppression of ptc>dRet^M955T cell migration [2]: reversed suppression

Compound: CNC(=O)c1cc(Oc2ccc(NC(=O)Nc3cc(C(F)(F)F)ccc3F)c(F)c2)ccn1 [compound 5, 4-(3-fluoro-4-(3-(2-fluoro-5-(trifluoromethyl)phenyl)ureido)phenoxy)-N-methylpicolinamide]
rescue of ptc>dRet^M955T viability, in words (ptc>dRet^M955T flies): more effective than sorafenib
EMT and migration/invasion of dRet^M955T-expressing wing cells [2]: as effective as sorafenib in suppressing EMT and invasion

Compound: CNC(=O)c1cc(Oc2ccc(NC(=O)c3ccc(Cl)c(C(F)(F)F)c3)cc2)ccn1 [compound 6, 4-(4-(4-chloro-3-(trifluoromethyl)benzamido)phenoxy)-N-methylpicolinamide]
EMT and migration/invasion of dRet^M955T-expressing wing cells [2]: enhanced cell migration
whole body toxicity (non-oncogenic w^− flies): toxic

Compound: CNC(=O)c1cc(Oc2ccc(NC(=O)Nc3cc(C(F)F)ccc3F)cc2)ccn1 [compound 7, 4-(4-(3-(5-(difluoromethyl)-2-fluorophenyl)ureido)phenoxy)-N-methylpicolinamide]
rescue of ptc>dRet^M955T viability, in words (ptc>dRet^M955T flies): reduced rescue
rescue of ptc>dRet^M955T viability, in words (ptc>dRet^M955T flies; listed as APS4-54): poor whole animal activity

Compound: CNC(=O)c1cc(Oc2ccc(NC(=O)Nc3cc(C)ccc3F)cc2)ccn1 [compound 8, 4-(4-(3-(2-fluoro-5-methylphenyl)ureido)phenoxy)-N-methylpicolinamide]
rescue of ptc>dRet^M955T viability, in words (ptc>dRet^M955T flies): reduced rescue
rescue of ptc>dRet^M955T viability, in words (ptc>dRet^M955T flies; listed as APS4-35-1): poor whole animal activity

in vitro MKNK1 binding relative to sorafenib (MKNK1): significantly reduced
BRAF binding compared to sorafenib and 4 (BRAF): reduced BRAF binding
Compound: CNC(=O)c1cc(Oc2ccc(NC(=O)Nc3cc(C(F)(F)C(F)(F)F)ccc3F)cc2)ccn1 [compound 9, 4-(4-(3-(2-fluoro-5-(perfluoroethyl)phenyl)ureido)phenoxy)-N-methylpicolinamide]
colony formation of TT cells in soft agar (TT human MTC cells [3]): strongly suppressed
ectopic wing venation (765>dRet^M955T flies; at any dose): failed to promote ectopic wing venation
rescue of ptc>dRet^M955T viability, in words (ptc>dRet^M955T flies): strongly improved
effect of reduced Lk6 on suppression of ptc>dRet^M955T cell migration [2]: not affected

Compound: CNC(=O)c1cc(Oc2ccc(NC(=O)Nc3cc(C(F)(C(F)(F)F)C(F)(F)F)ccc3F)cc2)ccn1 [compound 10, 4-(4-(3-(2-fluoro-5-(perfluoropropan-2-yl)phenyl)ureido)phenoxy)-N-methylpicolinamide]
in vitro MKNK1 binding relative to sorafenib (MKNK1): only a small decrease
RET binding relative to sorafenib (RET): weaker RET binding
BRAF binding compared to sorafenib and 4 (BRAF): reduced BRAF binding
signs of clinical distress (weight loss, discharges, morbidity) (toleration assay; female athymic nude mice, oral dose escalated from 0.1 up to 160 mg/kg/day): no such signs were observed
toxic effects after oral dosing (toleration assay; single oral dose of 160 mg/kg): did not cause detectable toxic effects
RAS pathway signaling (MZ-CRC-1 human MTC cells): strongly inhibited
treatment-related clinical signs following dosing ([4]; 20 mg/kg orally, male ICR mice): No treatment-related clinical signs were observed
concentration in blood plasma ([4]; 20 mg/kg p.o., male ICR mice): approximately 10 µM
half-life ([4]; male, ICR, mouse, plasma, po, 20 mg/kg): 5.6 h
colony formation of TT cells in soft agar (TT human MTC cells [3]): strongly suppressed
ectopic wing venation (765>dRet^M955T flies; at any dose): failed to promote ectopic wing venation
RAS pathway signaling (TT human MTC cells [5]): strongly inhibited
rescue of ptc>dRet^M955T viability, in words (ptc>dRet^M955T flies): strongly improved
rescue of ptc>dRet^M955T flies to adulthood (% viability) (ptc>dRet^M955T flies): 84%
effect of reduced Lk6 on suppression of ptc>dRet^M955T cell migration [2]: not affected
partial or complete responses, share of dosed mice (TT cells; 10 mg/kg/day p.o. five days per week, day 30, female nude mice): 75%
growth of established TT tumors (TT cells; 10 mg/kg/day p.o. five days per week, subcutaneous xenograft, nude mice): far more potently than sorafenib or cabozantinib
body weight of dosed mice (TT cells; 10 mg/kg/day p.o., after 30 days): no effect; also recorded: did not affect body weight
drug concentration required to transactivate BRAF relative to sorafenib [6]: ~ 30 fold

Compound: CNC(=O)c1cc(Oc2ccc(NC(=O)Nc3ccc(Cl)c(C(F)(F)F)c3)c(F)c2)ccn1 [regorafenib, 4-(4-(3-(4-chloro-3-(trifluoromethyl)phenyl)ureido)-3-fluorophenoxy)-N-methylpicolinamide, reference compound]
rescue of ptc>dRet^M955T viability, in words (ptc>dRet^M955T flies): only moderate

Compound: CC(=O)Nc1cccc(-n2c(=O)n(C3CC3)c(=O)c3c(Nc4ccc(I)cc4F)n(C)c(=O)c(C)c32)c1 [trametinib, reference compound]
ectopic wing venation (765>dRet^M955T flies; 1 µM, 765>dRet^M955T adults): strongly suppressed ectopic venation
wing defects (enhanced wing venation, poor wing structure) (765>dRet^M955T flies; 765>dRet^M955T,Lk6^−/+ flies): suppressed
rescue of ptc>dRet^M955T viability, in words (ptc>dRet^M955T flies): only moderate

Compound: N-methyl-4-(4-(3-(3-(trifluoromethyl)phenyl)ureido)phenoxy)picolinamide [sorafenib, reference compound]
ectopic wing venation (765>dRet^M955T flies; [7]): did not promote ectopic wing venation
ectopic wing venation (765>dRet^M955T flies; [8]): stimulated significant excess wing vein material
rescue of ptc>dRet^M955T viability, in words (ptc>dRet^M955T flies): only moderate
rescue of ptc>dRet^M955T flies to adulthood (% viability) (ptc>dRet^M955T flies): ~ 5% and 5%
EMT and migration/invasion of dRet^M955T-expressing wing cells [2]: suppressed both EMT and migration
effect of reduced Lk6 on suppression of ptc>dRet^M955T cell migration [2]: reversed suppression
